Screening results deposited in PubChem by several laboratories.
PTK2B oligo ant = Pyk2 (human) oligomerization antagonism | AID 1347419 | z-score (the deposit names both 25 µM and 10 µM) | Q293 cells, Pyk2 FERM NanoBiT luminescence; hits give low values | Q14289 | 0.83% of 99,000 active;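 active = Z-score of -3 or lower, scaled per plate to the spread of control and sample wells; inactive = z-score above -3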;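 also: negative z-score means lost luminescence so less FERM oligomerization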
PLK1 inh = inhibitors of human PLK1 kinase; inhibition, % at 10 µM; 0.53% of 97,000 active; P53350; AID 619; recombinant PLK1 kinase, TR-FRET peptide phosphorylation;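 active = inhibition of 50% or more in the single-concentration screen; inactive = inhibition below 50%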;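 also: 0% = DMSO max control and 100% = H-89 dihydrochloride min control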
Cav3 T inh = inhibitors of human Cav3.2 T-type calcium channel; O95180; Cav3.2-expressing cells, Fluo-4 calcium fluorescence FDSS; hits give low values; B-score at 10 µM; 4% of 100,000 active;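 active = single-dose well whose peak fluorescence ratio is a statistical outlier from its plate by either plate-standardised score or position-corrected B-score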
Rev-RRE block = HIV Rev-RRE protein-RNA interaction inhibition | AID 704 | inhibition, % at 8 µM | P05866 | Rev peptide-RRE RNA binding, FRET | 0.79% of 97,000 active;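 active = inhibition above the screen-wide mean plus 3 SD, cut at about 35% in these data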;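 also: 0% = median DMSO wells and 100% = median Neomycin B control wells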
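Assay system: labelled RRE RNA duplex and labelled Rev peptide / Medium: HEPES pH 7.5 salt buffer with EDTA / Reagent: labelled Rev peptide / Schedule: 5 + 15 min at 25 °C / Signal: FRET, excitation 480 nm, emission 540 nm donor and 671 nm acceptor / Benchmarks: DMSO and neomycin B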
FAK inh = FAK (human) kinase inhibition | inhibition, %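 (tested at 7 µM)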 | biochemical FAK kinase activity assay | AID 727 | 0.84% of 97,000 active | Q05397; in the data active = inhibition above about 19%;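 also: 0% = DMSO and 100% = reference compound high control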
PLK1 PBD inh = blocks phosphopeptide binding to human Plk1 polo box domain; inhibition, %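 (tested at about 20 µM)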; 0.13% of 97,000 active; Plk1 PBD phosphopeptide binding, fluorescence polarization; in the data active = inhibition above about 34%, passing the limit was not always enough
* marks the source's active call; other numbers are inactive results; [ ] = dose if it differs, or a comment. Hits are enriched below; roughly 5.8% of the tested compounds scored in any of these assays.

`Cc1nc(-c2cccc(NS(=O)(=O)c3cccc4ccccc34)c2)cs1` gave PTK2B oligo ant -1.59, PLK1 inh -31.2, Cav3 T inh -3.56, Rev-RRE block 13.0, FAK inh 0.3 and PLK1 PBD inh -2.5.
`CCOc1ccc(N(CC(=O)Nc2ccc(C)c(C)c2)S(=O)(=O)c2c(C)noc2C)cc1` gave Cav3 T inh -4.95*.
`CCOC(=O)CCNC(=O)CNC(=O)OCc1ccccc1` gave PTK2B oligo ant 0.05, PLK1 inh -4.1, Cav3 T inh -0.0416, Rev-RRE block 0.2, FAK inh -2.0 and PLK1 PBD inh -3.4.
CCCCN(CC)CCNc1c(NC2CCN(C(=O)OCC)CC2)c(=O)c1=O was read as PLK1 inh -8.2, Cav3 T inh -0.683, Rev-RRE block 1.2, FAK inh 0.3 and PLK1 PBD inh 25.1.
O=C1CN(C(=O)c2ccc(Br)o2)C(c2ccc(F)cc2)c2cc(Cl)ccc2N1 (stereo unspecified) was read as PTK2B oligo ant -2.16, PLK1 inh -3.6, Cav3 T inh -6.78*, Rev-RRE block 6.4, FAK inh 2.1 and PLK1 PBD inh -6.5.
Screening C=CCn1c(SCC(=O)Nc2sccc2C(N)=O)nc2ccc(Cl)cc2c1=O returned PTK2B oligo ant -3.24*, PLK1 inh -3.0, Cav3 T inh 0.502, Rev-RRE block 9.6, FAK inh -4.0 and PLK1 PBD inh -0.7.
`O=C(Nc1ccc2nc(-c3ccco3)c(-c3ccco3)nc2c1)NC1CC1` gave PTK2B oligo ant -0.13, PLK1 inh 37.8, Cav3 T inh -0.266, Rev-RRE block -57.1, FAK inh 91.7* and PLK1 PBD inh -5.9.
`CCn1c(N2CCN(C(=S)NCCc3ccccc3)CC2)nc2ccccc21` gave PTK2B oligo ant -0.1, PLK1 inh -7.8, Cav3 T inh -3.15, Rev-RRE block -0.8, FAK inh -4.0 and PLK1 PBD inh -8.3.
For COc1ccc(N=Nc2nc3ccc(Br)cc3n2C)cc1 the results were PTK2B oligo ant -1.08, PLK1 inh -3.5, Rev-RRE block 101.2*[fluorescence artefact?], FAK inh 2.8 and PLK1 PBD inh 40.5.
For COC(=O)C1C2CCC(C2)C1C(=O)OCC(=O)c1ccccc1 (stereo unspecified) the results were PTK2B oligo ant 0.44, PLK1 inh -7.5, Cav3 T inh -0.751, Rev-RRE block -0.7, FAK inh 0.3 and PLK1 PBD inh 11.0.
COC(C/C=C/C(=O)[C@H](C)OCc1ccccc1)OC was read as Cav3 T inh 1.79.
For O=C(Nc1ccc(F)c(Cl)c1)c1ccc2c(=O)n3c(nc2c1)CCCCC3 the results were PTK2B oligo ant -0.68, PLK1 inh 5.2, Cav3 T inh -7.67*, Rev-RRE block 4.1, FAK inh 1.1 and PLK1 PBD inh -7.4.
Screening Cc1ccc(-c2cc(=O)[nH]c3ccccc23)cc1 returned PTK2B oligo ant -0.67, PLK1 inh 22.5, Cav3 T inh 0.157, Rev-RRE block 8.3, FAK inh 2.0 and PLK1 PBD inh -7.7.
`CN1Cc2sc(N)c(C#N)c2CC1(C)C` gave PTK2B oligo ant 0.44, PLK1 inh -7.0, Cav3 T inh -1.53, Rev-RRE block 76.8*, FAK inh 6.7 and PLK1 PBD inh -34.5.
`CCOc1ccc(NC(=O)c2ccccc2OC)cc1` gave PTK2B oligo ant 0.38, PLK1 inh -4.5, Rev-RRE block 9.2, FAK inh -0.6 and PLK1 PBD inh 3.7.
Screening Cc1cc(C)c(C#N)c(N2CCN(CCOc3ccc(Cl)cc3)CC2)n1 returned PTK2B oligo ant -1.64, PLK1 inh -10.5, Cav3 T inh -2.24, Rev-RRE block 14.6, FAK inh 3.9 and PLK1 PBD inh -12.0.
Screening Cc1csc(NC(CO)c2nc3ccccc3n2CCOCCO)n1 (stereo unspecified) returned Cav3 T inh 0.939.
For CN(C)c1ccc(/C=C/C(=O)c2cccc(Br)c2)cc1 the results were PTK2B oligo ant -0.27, PLK1 inh -38.3, Cav3 T inh -7.48*, Rev-RRE block 130.6*[fluorescence artefact?], FAK inh -0.2 and PLK1 PBD inh -181.0.
COc1ccc(Cn2c(=O)[nH]c3cc(C(=O)N4CCN(Cc5ccccc5)CC4)ccc3c2=O)cc1 was read as PTK2B oligo ant -1.16, PLK1 inh 1.5, Cav3 T inh -7.55*, Rev-RRE block 6.5, FAK inh 1.0 and PLK1 PBD inh -20.3.
Screening CN(Cc1ccccc1)c1oc(-c2ccco2)nc1C#N returned PTK2B oligo ant -1.06, PLK1 inh -3.8, Cav3 T inh -4.19*, Rev-RRE block 4.5, FAK inh -5.1 and PLK1 PBD inh 2.5.
`CCOC(=O)c1ccc(Oc2nc(NC(C)(C)C)nc(N(C)C)n2)cc1` gave PTK2B oligo ant -1.56, PLK1 inh -38.5, Cav3 T inh -7.11*, Rev-RRE block 8.3, FAK inh 1.0 and PLK1 PBD inh -8.3.
Screening O=c1c(C(c2nnnn2C2CCCCC2)N2CCCCC2)coc2ccc(Cl)cc12 (stereo unspecified) returned PTK2B oligo ant 0.16 and Cav3 T inh -0.861.
For CCOC(=O)c1c(NC(=O)C(C)N2CCN(C(=O)c3ccco3)CC2)sc2c1CCCC2 (stereo unspecified) the results were PTK2B oligo ant -1.31, PLK1 inh -7.5, Rev-RRE block 4.4, FAK inh 0.6 and PLK1 PBD inh 6.1.
For CCN(CC)S(=O)(=O)c1ccc(S(=O)(=O)N(CC(=O)Nc2ccccc2)Cc2ccco2)cc1 the results were PTK2B oligo ant 0.52, PLK1 inh -5.2, Cav3 T inh -1.04, Rev-RRE block 9.0, FAK inh -1.2 and PLK1 PBD inh -1.1.
For O=C1N/C(=N/NC(=O)c2cccc3ccccc23)S/C1=C\c1ccccc1OCc1ccccc1 the results were PTK2B oligo ant -3.04*, PLK1 inh -9.5, Cav3 T inh -5.16*, Rev-RRE block -1.8, FAK inh 18.5 and PLK1 PBD inh -11.0.
`Cc1ccccc1Oc1ccc(Oc2ccccc2C)nn1` gave PTK2B oligo ant -0.51 and Cav3 T inh -0.722.
For COCCn1c(SCc2ccc(C(=O)OC)o2)nc2cc(Cl)ccc2c1=O the results were PTK2B oligo ant -1.62, PLK1 inh -8.8, Cav3 T inh -3.95*, Rev-RRE block 2.5, FAK inh 6.7 and PLK1 PBD inh -13.6.
For O=c1cc(Nc2ccc3c(c2)OCCO3)[nH]c(=O)n1Cc1ccc(F)cc1 the results were PTK2B oligo ant -1.89, PLK1 inh -2.0, Cav3 T inh -3.91*, Rev-RRE block 18.3, FAK inh 0.4 and PLK1 PBD inh 18.9.
Screening CCn1c(=NC(=O)CSC(C)=O)sc2cc(OC)ccc21 returned PLK1 inh -1.1, Cav3 T inh -6.67*, Rev-RRE block 2.3, FAK inh 0.8 and PLK1 PBD inh -12.3.
CCCC(c1nnnn1Cc1ccco1)N1CCN(c2cc(Cl)ccc2C)CC1 (stereo unspecified) was read as PTK2B oligo ant 0.05, PLK1 inh -7.5, Cav3 T inh -6.86*, Rev-RRE block 9.9, FAK inh 0.0 and PLK1 PBD inh 6.0.
